In article PMC10825549 (JID Innovations, 2023):
Where “and” joins values, the source holds several entries; their conditions need not be identical. Equal entries are not always repeated. Entries after “also recorded” stand apart in the source; their conditions may differ.

Key:
[1] = molecular target: Aurora A (Homo sapiens, UniProt O14965); test: IC50 for kinases of potential cross-over; type: biochemical
[2] = molecular target: KDR (VEGFR2) (Homo sapiens, UniProt P35968); test: IC50 for kinases of potential cross-over; type: biochemical
[3] = test system: Jak1/3; test: Inhibition of IL-2-induced STAT phosphorylation in PBMCs; type: cell-based, human
How it was run: (§1)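 Ficoll-isolated human PBMCs, cryopreserved, thawed into RPMI/10% heat-inactivated FBS assay medium, 200,000 cells/well. Serially diluted test compound (final 20 μM to 2 × 10−6 μM) or 0.1% DMSO vehicle preincubated 1 h at 37 °C. Cytokine then added for 5–10 min, followed by 30 min shaking at 4 °C and lysis. Phospho-STAT5/STAT4 by MSD immunoassay, phospho-STAT1 by ELISA. IC50 reported as mean ± SD.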

[4] = test system: Jak1/2; test: Inhibition of IFN-γ-induced STAT phosphorylation in PBMCs; type: cell-based; conditions: Homo sapiens, PBMC, read-out: IC50 Mean ± SD
How it was run: as §1

[5] = test system: Jak2/2; test: Inhibition of GM-CSF-induced STAT phosphorylation in PBMCs; type: cell-based, human
How it was run: as §1

[6] = test system: Jak2/TYK2; test: Inhibition of IL-12-induced STAT phosphorylation in PBMCs; type: cell-based, human
How it was run: as §1

[7] = Metabolic stability in liver microsomes; type: in vitro ADME; conditions: mouse
[8] = Metabolic stability in liver microsomes; type: in vitro ADME; conditions: monkey
How it was run: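 Test compound from 1 mM DMSO solution preincubated 5 min with dog, human, monkey, rat or minipig liver microsomes. NADPH (10 mM) then added. Reactions stopped at 0, 5, 15 and 30 min with 0.05% formic acid in acetonitrile containing loperamide internal standard. Supernatants analysed by LC-MS/MS; n = 1 per microsome species.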

[9] = molecular target: CYP1A2 (Homo sapiens, UniProt P05177); test: Cytochrome P450 phenotyping; type: in vitro ADME; conditions: recombinant human CYP1A2; with NADPH; 60 minutes; n = 1
How it was run: (§2)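 Recombinant human CYPs prepared at CYP1A2 200 nM, CYP2B6/2C8 250 nM, CYP2C9 100 nM, CYP2D6 50 nM. Test compound added as 2 μM DMSO dosing solution on ice. Plate prewarmed, then 8 mM NADPH solution or blank buffer added. Incubation 60 min (1A2, 2B6, 2C8) or 30 min (2C9, 2D6). Stopped with acetonitrile plus internal standard; supernatant by LC-MS/MS; n = 1.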

[10] = molecular target: CYP2C8 (Homo sapiens, UniProt P10632); test: Cytochrome P450 phenotyping; type: in vitro ADME; conditions: recombinant human CYP2C8; with NADPH; 60 minutes; n = 1
How it was run: as §2

[11] = molecular target: CYP3A4 (Homo sapiens, UniProt P08684); test: Cytochrome P450 phenotyping; type: in vitro ADME; conditions: recombinant human CYP3A4; with NADPH; 30 minutes; n = 1
How it was run: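 Recombinant human CYP3A4 was prepared at 100 nM, and a 2 μM dosing solution of test compound in DMSO was added on ice. After prewarming, 8 mM NADPH solution or blank buffer was added for 30 minutes. Acetonitrile with internal standard stopped the reaction. The plate was shaken and centrifuged, and the supernatant was analysed by LC-MS/MS; n = 1.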

[12] = test system: Jak1/3; test: IC50 of ATI-1777 for inhibiting Jak1/3 used as plasma reference level; conditions: reference level for plasma concentrations; assay not described
[13] = test system: participants with atopic dermatitis; test: Phase 2a study ATI-1777-AD-201: safety; type: in vivo, human
How it was run: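 Adults with moderate/severe AD applied 2% solution or vehicle twice daily for 4 weeks. TEAEs: onset on/after first dose and before last dose […], counted once per preferred term and system organ class. Also assessed serious AEs, labs, vital signs, physical exams, 12-lead ECG. Full analysis set; safety reviewed every 4 weeks.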

[14] = Homo sapiens, PBMC, read-out: IC50 Mean ± SD
[15] = TEAE, full analysis set, n = 23

CYP3A4, sequence (P08684 whole entry): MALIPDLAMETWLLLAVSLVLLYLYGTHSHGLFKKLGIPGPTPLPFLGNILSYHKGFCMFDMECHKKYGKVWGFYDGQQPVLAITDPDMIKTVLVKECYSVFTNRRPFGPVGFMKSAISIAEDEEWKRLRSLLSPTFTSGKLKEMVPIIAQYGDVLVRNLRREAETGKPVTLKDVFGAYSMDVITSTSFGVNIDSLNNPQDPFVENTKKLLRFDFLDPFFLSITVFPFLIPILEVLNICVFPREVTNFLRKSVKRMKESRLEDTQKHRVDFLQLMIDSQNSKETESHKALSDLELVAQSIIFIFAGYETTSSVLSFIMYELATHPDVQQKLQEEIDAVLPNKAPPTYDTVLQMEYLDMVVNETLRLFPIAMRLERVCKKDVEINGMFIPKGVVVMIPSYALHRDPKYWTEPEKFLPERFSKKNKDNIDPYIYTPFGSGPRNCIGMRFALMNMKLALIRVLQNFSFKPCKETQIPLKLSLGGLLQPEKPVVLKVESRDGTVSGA
KDR (VEGFR2), sequence (P35968 20-1356): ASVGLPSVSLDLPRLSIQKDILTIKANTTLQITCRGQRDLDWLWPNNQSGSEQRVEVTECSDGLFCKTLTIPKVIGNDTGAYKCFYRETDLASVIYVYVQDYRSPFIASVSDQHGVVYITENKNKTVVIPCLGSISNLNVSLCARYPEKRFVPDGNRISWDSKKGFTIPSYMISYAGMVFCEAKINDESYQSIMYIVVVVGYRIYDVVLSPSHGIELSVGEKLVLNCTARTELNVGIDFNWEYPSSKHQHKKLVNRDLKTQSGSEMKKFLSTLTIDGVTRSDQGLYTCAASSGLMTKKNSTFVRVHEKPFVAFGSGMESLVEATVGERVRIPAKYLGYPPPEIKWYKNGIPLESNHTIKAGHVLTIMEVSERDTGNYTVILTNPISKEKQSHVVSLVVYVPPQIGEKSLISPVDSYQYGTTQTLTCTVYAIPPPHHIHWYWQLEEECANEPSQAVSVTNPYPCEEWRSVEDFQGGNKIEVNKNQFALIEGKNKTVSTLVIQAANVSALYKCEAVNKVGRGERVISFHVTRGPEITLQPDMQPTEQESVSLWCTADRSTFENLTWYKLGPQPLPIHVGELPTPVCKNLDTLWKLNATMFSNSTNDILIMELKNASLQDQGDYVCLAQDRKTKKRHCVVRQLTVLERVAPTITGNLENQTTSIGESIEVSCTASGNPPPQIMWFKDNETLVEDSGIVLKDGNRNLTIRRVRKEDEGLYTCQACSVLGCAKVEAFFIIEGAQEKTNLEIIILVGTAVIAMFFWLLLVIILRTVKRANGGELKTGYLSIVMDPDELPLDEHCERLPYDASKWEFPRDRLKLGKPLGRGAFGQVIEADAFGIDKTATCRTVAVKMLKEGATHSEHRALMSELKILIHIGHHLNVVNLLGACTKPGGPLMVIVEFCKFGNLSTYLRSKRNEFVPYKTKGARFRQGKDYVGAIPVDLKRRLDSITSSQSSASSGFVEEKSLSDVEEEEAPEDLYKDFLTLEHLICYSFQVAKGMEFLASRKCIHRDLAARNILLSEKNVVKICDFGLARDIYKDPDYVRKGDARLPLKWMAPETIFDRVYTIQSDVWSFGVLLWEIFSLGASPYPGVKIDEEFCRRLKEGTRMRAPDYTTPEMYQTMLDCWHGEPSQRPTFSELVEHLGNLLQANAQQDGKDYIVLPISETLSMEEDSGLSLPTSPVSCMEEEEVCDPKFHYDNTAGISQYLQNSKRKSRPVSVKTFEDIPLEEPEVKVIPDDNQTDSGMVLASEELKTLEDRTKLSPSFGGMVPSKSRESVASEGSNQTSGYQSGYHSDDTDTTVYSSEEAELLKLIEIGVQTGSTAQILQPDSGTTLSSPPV
Aurora A, sequence (O14965 whole entry): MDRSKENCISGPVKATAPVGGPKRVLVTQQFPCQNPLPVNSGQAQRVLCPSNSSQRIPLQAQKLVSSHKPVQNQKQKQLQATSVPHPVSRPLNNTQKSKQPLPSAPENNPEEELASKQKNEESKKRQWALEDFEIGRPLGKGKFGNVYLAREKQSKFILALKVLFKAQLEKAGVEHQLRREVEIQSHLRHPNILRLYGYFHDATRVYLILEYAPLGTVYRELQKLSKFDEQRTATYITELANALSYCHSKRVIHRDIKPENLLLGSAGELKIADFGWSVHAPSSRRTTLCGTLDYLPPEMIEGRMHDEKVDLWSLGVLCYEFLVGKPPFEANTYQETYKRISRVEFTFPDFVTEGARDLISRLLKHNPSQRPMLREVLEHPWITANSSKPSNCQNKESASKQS
CYP2C8, sequence (P10632 whole entry): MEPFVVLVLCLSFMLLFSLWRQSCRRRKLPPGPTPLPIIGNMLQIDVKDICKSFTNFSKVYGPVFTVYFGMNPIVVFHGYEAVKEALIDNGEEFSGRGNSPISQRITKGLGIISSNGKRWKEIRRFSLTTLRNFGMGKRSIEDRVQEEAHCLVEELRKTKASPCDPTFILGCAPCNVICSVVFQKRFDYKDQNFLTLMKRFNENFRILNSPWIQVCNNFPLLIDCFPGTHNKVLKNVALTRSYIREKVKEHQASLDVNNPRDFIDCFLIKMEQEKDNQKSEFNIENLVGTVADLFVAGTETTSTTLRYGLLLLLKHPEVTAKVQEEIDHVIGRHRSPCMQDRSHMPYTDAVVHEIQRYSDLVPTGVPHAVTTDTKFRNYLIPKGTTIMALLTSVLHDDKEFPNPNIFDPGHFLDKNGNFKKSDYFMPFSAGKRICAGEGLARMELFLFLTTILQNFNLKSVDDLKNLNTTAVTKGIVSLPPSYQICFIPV
CYP1A2, sequence (P05177 whole entry): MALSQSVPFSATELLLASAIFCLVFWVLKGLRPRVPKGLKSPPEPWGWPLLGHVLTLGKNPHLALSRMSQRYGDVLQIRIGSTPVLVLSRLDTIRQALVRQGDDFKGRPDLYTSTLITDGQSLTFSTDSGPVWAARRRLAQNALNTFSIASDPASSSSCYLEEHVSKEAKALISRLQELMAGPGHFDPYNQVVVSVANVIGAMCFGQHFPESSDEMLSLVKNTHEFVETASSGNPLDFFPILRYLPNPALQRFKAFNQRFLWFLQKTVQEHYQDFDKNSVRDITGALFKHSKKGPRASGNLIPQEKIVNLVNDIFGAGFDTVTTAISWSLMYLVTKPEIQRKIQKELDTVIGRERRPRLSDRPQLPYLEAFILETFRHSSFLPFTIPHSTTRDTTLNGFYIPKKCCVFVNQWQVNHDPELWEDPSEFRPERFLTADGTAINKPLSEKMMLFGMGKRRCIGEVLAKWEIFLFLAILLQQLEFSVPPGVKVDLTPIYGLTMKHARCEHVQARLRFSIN

CCOC(=O)c1cnc2[nH]ccc2c1N[C@@H]1CCCN(C(=O)CC#N)C1 [ATI-1777, ethyl (R)-4-((1-(2-cyanoacetyl)piperidin-3-yl)amino)-1H-pyrrolo[2,3-b]pyridine-5-carboxylate]
IC50 [1]: 641 nM | Fold Selectivity ([1]; Aurora A vs Jak1 (= 1)): 427 fold | IC50 [2]: 127 nM | Fold Selectivity ([2]; KDR (VEGFR2) vs Jak1 (= 1)): 85 fold | IC50 [3, 14]: 19 ± 6 nM | Fold Jak1/3 ([3]; IL-2, Jak1/3 (reference)): 1.0 fold | IC50 [4]: 97 ± 34 nM | Fold Jak1/3 ([5]; GM-CSF, Jak2/2 vs Jak1/3): 41.8 fold | IC50 [5, 14]: 794 ± 121 nM | IC50 [6, 14]: 898 ± 178 nM | Fold Jak1/3 ([6]; IL-12, Jak2/TYK2 vs Jak1/3): 47.3 fold | CLint scaled [7]: 3280 mL/min/kg | half-life [7]: 1.66 min | CLint scaled [8]: 939 mL/min/kg | microsomal CLint [8]: 264 µL/min/mg | half-life ([8]; T1/2, Study 1, n = 1): 2.16 min | half-life ([8]; T1/2, Study 2, n = 1): 5 min | Percentage Remaining [9]: 55.7% | Percentage Remaining [10]: 41.2% | Percentage Remaining [11]: 0.56% | IC50 of ATI-1777 for inhibiting Jak1/3 [12]: 0.045 µg/mL | deaths, serious adverse events, TEAEs of special interest ([13]; 2% topical solution twice daily, 4 weeks): No deaths or serious adverse events were reported; also recorded: No deaths or treatment-emergent AEs (TEAEs) of special interest; also recorded: No deaths or serious AEs were reported | AEs reported, proportion of participants ([13]; 2% topical solution twice daily, 4 weeks, n = 23): 39.1% | Acrochordon, Number of Events ([13]; TEAE, PT, n = 23): 1 | Acrochordon, Number of Subjects ([13]; TEAE, PT, n = 23): 1 (4.3) n (%) | Amylase increased, Number of Events ([13]; TEAE, PT, n = 23): 1 | Amylase increased, Number of Subjects ([13]; TEAE, PT, n = 23): 1 (4.3) n (%) | Application site irritation, Number of Events ([13]; TEAE, PT, n = 23): 0 | Application site irritation, Number of Subjects ([13]; TEAE, PT, n = 23): 0 n (%) | Application site pruritus, Number of Events ([13]; TEAE, PT, n = 23): 1 | Application site pruritus, Number of Subjects ([13]; TEAE, PT, n = 23): 1 (4.3) n (%) | Atrial fibrillation, Number of Events ([13]; TEAE, PT, n = 23): 1 | Atrial fibrillation, Number of Subjects ([13]; TEAE, PT, n = 23): 1 (4.3) n (%) | Blood CPK increased, Number of Events ([13]; TEAE, PT, n = 23): 2 | Blood CPK increased, Number of Subjects ([13]; TEAE, PT, n = 23): 2 n (%) and 2 (8.7) n (%) | COVID-19, Number of Events ([13]; TEAE, PT, n = 23): 0 | COVID-19, Number of Subjects ([13]; TEAE, PT, n = 23): 0 n (%) | Candida infection, Number of Events ([13]; TEAE, PT, n = 23): 1 | Candida infection, Number of Subjects ([13]; TEAE, PT, n = 23): 1 (4.3) n (%) | Dizziness, Number of Events ([13]; TEAE, PT, n = 23): 1 | Dizziness, Number of Subjects ([13]; TEAE, PT, n = 23): 1 (4.3) n (%) | Folliculitis, Number of Events ([13]; TEAE, PT, n = 23): 1 | Folliculitis, Number of Subjects ([13]; TEAE, PT, n = 23): 1 (4.3) n (%) | Food poisoning, Number of Events ([13]; TEAE, PT, n = 23): 1 | Food poisoning, Number of Subjects ([13]; TEAE, PT, n = 23): 1 (4.3) n (%) | Headache, Number of Events ([13]; TEAE, PT, n = 23): 2 | Headache, Number of Subjects ([13]; TEAE, PT, n = 23): 2 n (%) and 2 (8.7) n (%) | Lipase increased, Number of Events ([13]; TEAE, PT, n = 23): 1 | Lipase increased, Number of Subjects ([13]; TEAE, PT, n = 23): 1 (4.3)1 n (%) | Oropharyngeal pain, Number of Events ([13]; TEAE, PT, n = 23): 0 | Oropharyngeal pain, Number of Subjects ([13]; TEAE, PT, n = 23): 0 n (%) | Pharyngitis streptococcal, Number of Events ([13]; TEAE, PT, n = 23): 0 | Pharyngitis streptococcal, Number of Subjects ([13]; TEAE, PT, n = 23): 0 n (%) | Rash, Number of Events ([13]; TEAE, PT, n = 23): 0 | Rash, Number of Subjects ([13]; TEAE, PT, n = 23): 0 n (%) | SARS-CoV-2 test positive, Number of Events ([13]; TEAE, PT, n = 23): 0 | SARS-CoV-2 test positive, Number of Subjects ([13]; TEAE, PT, n = 23): 0 n (%) | Sinus congestion, Number of Events ([13]; TEAE, PT, n = 23): 0 | Sinus congestion, Number of Subjects ([13]; TEAE, PT, n = 23): 0 n (%) | Skin fragility, Number of Events ([13]; TEAE, PT, n = 23): 0 | Skin fragility, Number of Subjects ([13]; TEAE, PT, n = 23): 0 n (%) | Somnolence, Number of Events ([13]; TEAE, PT, n = 23): 0 | Somnolence, Number of Subjects ([13]; TEAE, PT, n = 23): 0 n (%) | Tinea infection, Number of Events ([13]; TEAE, PT, n = 23): 1 | Tinea infection, Number of Subjects ([13]; TEAE, PT, n = 23): 1 (4.3) n (%) | Transaminases increased, Number of Events ([13]; TEAE, PT, n = 23): 1 | Transaminases increased, Number of Subjects ([13]; TEAE, PT, n = 23): 1 (4.3) n (%) | Urinary tract infection, Number of Events ([13]; TEAE, PT, n = 23): 1 | Urinary tract infection, Number of Subjects ([13]; TEAE, PT, n = 23): 1 n (%) and 1 (4.3) n (%) | Cardiac disorders, Number of Events ([13]; TEAE, SOC, n = 23): 1 | Cardiac disorders, Number of Subjects ([13]; TEAE, SOC, n = 23): 1 (4.3) n (%) | Gastrointestinal disorders, Number of Events ([13]; TEAE, SOC, n = 23): 1 | Gastrointestinal disorders, Number of Subjects ([13]; TEAE, SOC, n = 23): 1 (4.3) n (%) | General disorders and administration site conditions, Number of Events ([13]; TEAE, SOC, n = 23): 1 | General disorders and administration site conditions, Number of Subjects ([13]; TEAE, SOC, n = 23): 1 (4.3) n (%) | Infections and infestations, Number of Events ([13]; TEAE, SOC, n = 23): 4 | Infections and infestations, Number of Subjects ([13]; TEAE, SOC, n = 23): 3 (13.0) n (%) | Investigations, Number of Events ([13]; TEAE, SOC, n = 23): 5 | Investigations, Number of Subjects ([13]; TEAE, SOC, n = 23): 3 (13.0) n (%) | Neoplasms benign, malignant, and unspecified (including cysts and polyps), Number of Events ([13]; TEAE, SOC, n = 23): 1 | Neoplasms benign, malignant, and unspecified (including cysts and polyps), Number of Subjects ([13]; TEAE, SOC, n = 23): 1 (4.3) n (%) | Nervous system disorders, Number of Events ([13]; TEAE, SOC, n = 23): 3 | Nervous system disorders, Number of Subjects ([13]; TEAE, SOC, n = 23): 3 (13.0) n (%) | Respiratory, thoracic, and mediastinal disorders, Number of Events ([13]; TEAE, SOC, n = 23): 0 | Respiratory, thoracic, and mediastinal disorders, Number of Subjects ([13]; TEAE, SOC, n = 23): 0 n (%) | Skin and subcutaneous tissue disorders, Number of Events ([13]; TEAE, SOC, n = 23): 0 | Skin and subcutaneous tissue disorders, Number of Subjects ([13]; TEAE, SOC, n = 23): 0 n (%) | Any AE, Number of Events [13, 15]: 16 | Any AE, Number of Subjects [13, 15]: 9 (39.1) n (%) | participants who discontinued study participation owing to TEAEs ([13]; n = 23): No participants | TEAE related to study treatment ([13]; one related TEAE in the group): mild application site pruritus
